# Test results reported in ChEMBL document CHEMBL5346864, “Identification of L. infantum trypanothione synthetase inhibitors with leishmanicidal activity from a (non-biased) in-house chemical library” (Eur J Med Chem, 2022).
# The source made the active and inactive calls. The calls are words filed in the database; no cut-off is given here.
# Key:
# [1] = test system: Leishmania infantum; experiment: Induction of mitochondrial inner membrane depolarization in Leishmania infantum axenic amastigotes at 5 uM incubated for 2 hrs by TMRM-derived flow cytometry
# [2] = test system: Leishmania infantum; experiment: Induction of plasma membrane depolarization in Leishmania infantum axenic amastigotes at 1 uM incubated for 2 hrs by DiBAC4(3)-derived flow cytometry
# [3] = test system: Leishmania infantum; experiment: Leishmanicidal activity against Leishmania infantum axenic amastigotes (MCAN/ES/89/IPZ229/1/89) assessed as inhibition of parasite proliferation measured after 24 hrs by resazurin dye based fluorescence analysis; format: functional, organism-based; conditions: MCAN/ES/89/IPZ229/1/89, 24 h
# Summary of the method: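 L. infantum MCAN/ES/89/IPZ229/1/89 axenic amastigotes (M199-based medium, pH 5.4, 37 °C) from log cultures seeded at 10^6/mL and treated 24 h at 37 °C. Resazurin added for a further 24 h; fluorescence read at ex 560/em 590 nm, normalized to vehicle, EC50 from two-parameter fit; triplicate in three independent experiments.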
# [4] = (§1) Inhibition of N-terminal His6-tagged recombinant Leishmania infantum promastigotes (MCAN/ES/89/IPZ229/1/89) TryS expressed in Escherichia coli BL21(DE3) Rossetta using saturating concentrations of ATP, GSH and Spd as substrate measured after 30 mins by BIOMOL Green reagent based assay
# Summary of the method: (§2)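 Recombinant His-LiTryS at 25 nM final, 100 mM HEPES pH 8, 0.5 mM EDTA, 10 mM MgCl2, 100 µM DTT, 2% DMSO, 37 °C, 30 min. Saturating substrates: 150 µM ATP, 100 µM GSH, 2 mM Spd or 500 µM GspdSH. […] Phosphate via BIOMOL Green, A650; 6-point curves, triplicate, three experiments.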
# [5] = as §1, with “ATP” for “ATP, GSH”, “Spd and Km concentration of GSH” for “Spd”
# [6] = test system: Leishmania infantum; experiment: Increase in the intracellular superoxide radical concentration in Leishmania infantum axenic amastigotes at 1 uM incubated for 2 hrs by DHE-derived flow cytometry; format: functional, cell-based
# [7] = Selectivity index, ratio of CC50 for cytotoxicity against human HepG2 cells to EC50 for Anti-Leishmanial activity against GFP-expressing Leishmania infantum axenic amastigotes infected in human THP-1 cells; format: toxicity, cell-based; conditions: read-out: Ratio CC50/EC50
# [8] = as §1, with “ATP and” for “ATP,”, “Km concentration of GspdSH” for “Spd”
# [9] = Cytotoxicity against human HepG2 cells assessed as reduction in cell proliferation measured after 72 hrs by crystal violet staining based analysis; format: toxicity
# [10] = as §1, with “of” for “of ATP,”, “Spd and Km concentration of ATP” for “Spd”
# [11] = Inhibition of N-terminal His6-tagged recombinant Leishmania infantum promastigotes (MCAN/ES/89/IPZ229/1/89) TryS expressed in Escherichia coli BL21(DE3) Rossetta using saturating concentrations of ATP, GSH and GspdSH as substrate measured after 30 mins by BIOMOL Green reagent based assay; summary of the method: as §2
# [12] = as §1, with “ATP and” for “ATP,”, “and Km concentration of” for “and”
# [13] = test system: Leishmania infantum; experiment: Anti-leishmanial activity against GFP-expressing Leishmania infantum axenic amastigotes infected in human THP-1 cells assessed as reduction in live intracellular GFP+ amastigotes measured after 72 hrs by fluorescence based analysis; format: functional, organism-based; conditions: THP-1, 72 h
# Summary of the method: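 THP-1 monocytes differentiated 24 h with 100 ng/mL PMA, infected 24 h with GFP-expressing L. infantum axenic amastigotes (5 × 10^6/mL), non-internalized parasites removed by washes and a 24 h horse-serum challenge. Treatment for 72 h at 37 °C in RPMI with 10% horse serum. SDS lysis; live (propidium iodide-negative) GFP+ amastigotes counted by flow cytometry, normalized to vehicle, EC50 by two-parameter fit; three independent experiments.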
# [14] = Inhibition of N-terminal His6-tagged recombinant Leishmania infantum promastigotes (MCAN/ES/89/IPZ229/1/89) TryS expressed in Escherichia coli BL21(DE3) Rossetta by BIOMOL Green reagent based assay; summary of the method: as §2
# [15] = (§3) Competitive inhibition of N-terminal His6-tagged recombinant Leishmania infantum promastigotes (MCAN/ES/89/IPZ229/1/89) TryS expressed in Escherichia coli BL21(DE3) Rossetta with fixed concentration of Spd and GSH and varying concentrations of ATP as substrate measured after 30 mins by Lineweaver-Burk double-reciprocal plot analysis
# Summary of the method: (§4)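 Recombinant His-tagged LiTryS (62.5 nM added to start) in 100 mM HEPES pH 8, 50 µL, 37 °C, 30 min; phosphate read with BIOMOL Green at 650 nm. Four inhibitor concentrations crossed with four varied substrate levels, no enzyme preincubation. […] Lineweaver-Burk analysis, three experiments.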
# [16] = as §3, with “ATP” for “Spd”, “GspdSH” for “ATP”; summary of the method: as §4
# [17] = as §3, with “Mixed” for “Competitive”, “ATP” for “Spd”, “GspdSH” for “ATP”; summary of the method: as §4
Compound,Activity [1],Activity [2],IC50 [4],IC50 [5],IC50 [8],IC50 [10],IC50 [11],IC50 [12],EC50 [13],IC50 [14],EC50 [3],Activity [6],selectivity ratio [7],CC50 at 72 h [9],Ki [15],Ki [16],Ki [17]
CCCCCCCCCCCCCCCCOP(=O)([O-])OCC[N+](C)(C)C [MILTEFOSINE],Active,Active,–,–,–,–,–,–,0.7 µM,45.6 µM,0.5 µM,Active,> 107,> 75 µM,–,–,–
O=C(O[C@@H]1OC[C@@H](OC(=O)c2ccc(O)c(O)c2O)[C@@H](OC(=O)c2ccc(O)c(O)c2O)[C@H]1OC(=O)c1ccc(O)c(O)c1O)c1ccc(O)c(O)c1O,–,–,5.4 µM,6.7 µM,5.1 µM,7.1 µM,5.9 µM,4.7 µM,–,–,47.6 µM,–,–,–,–,–,–
O=C(OC[C@H]1O[C@H](O[C@H]2O[C@H](COC(=O)c3cc(O)c(O)c(O)c3)[C@@H](OC(=O)c3cc(O)c(O)c(O)c3)[C@H](OC(=O)c3cc(O)c(O)c(O)c3)[C@H]2OC(=O)c2cc(O)c(O)c(O)c2)[C@H](OC(=O)c2cc(O)c(O)c(O)c2)[C@@H](OC(=O)c2cc(O)c(O)c(O)c2)[C@@H]1OC(=O)c1cc(O)c(O)c(O)c1)c1cc(O)c(O)c(O)c1,–,–,4.4 µM,5.4 µM,2 µM,5.4 µM,2.2 µM,5.6 µM,–,–,43.7 µM,–,–,–,–,–,0.8 µM

# The remaining compounds from weak to strong by IC50 [4], led by results:
Activity [1],Activity [2],IC50 [4],IC50 [5],IC50 [8],IC50 [10],IC50 [11],IC50 [12],EC50 [13],IC50 [14],Compound,EC50 [3],Activity [6],selectivity ratio [7],CC50 at 72 h [9],Ki [15],Ki [16],Ki [17]
–,–,14.8 µM,14.2 µM,10.7 µM,8.7 µM,16.2 µM,10.9 µM,13.5 µM,–,NCCCCc1cn(-c2ccc(-c3nc(-c4ccc(Oc5ccccc5)cc4)c(-c4ccccc4)s3)c(OCCN3CCNC3=O)c2)nn1,21.5 µM,–,1.2,15.9 µM,5.4 µM,3.9 µM,–
–,–,14.8 µM,14.6 µM,4.9 µM,13.4 µM,7.2 µM,9.9 µM,17.9 µM,–,CCCCCCCCCCCC(=O)NC(COC(=O)c1ccc(OCCN)c(OCCN)c1)COC(=O)c1cc(OCCN)c(OCCN)c(OCCN)c1 (stereo unspecified),7.3 µM,–,> 4.2,> 75 µM,–,2.6 µM,–
–,–,9.8 µM,8.7 µM,6 µM,8.9 µM,7.5 µM,8.4 µM,–,–,CCCCCCCCCCCCCCCOc1cc(C[N+](C)(C)C2CCCC2)ccc1OCCCCCCCCCCCCCC,> 75 µM,–,–,–,–,–,–
Active,Active,7.9 µM,7.8 µM,3.8 µM,7.3 µM,7.1 µM,5.5 µM,0.6 µM,–,CCCCCCCCCCCCCCOc1ccc(C[N+](C)(C)C2CCCC2)cc1OC,0.4 µM,Active,35.5,21.3 µM,–,–,–
